# From PubChem BioAssay AID504382 (The Scripps Research Institute Molecular Screening Center, 2011)
# Hit rate of the full screen: of about 2,500 compounds, about 460 (18%) were called active. Only a sample is shown. A number with no mark means an inactive call.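 How the source made its calls: active means mean activation above a cutoff of low control average plus 3 SD from the earlier screen (cut at about 12% in these data); inactive means the rest.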
# Test: compound fluorescence interference without thin filaments, confirmation, artefact control for cardiac RTF calcium sensitizer project, biochemical (AID 504382)
# Conditions: IANBD fluorescence interference counterscreen, buffer, EC20 Ca2+; at 7.2 µM; active compounds read high; scaled: EC20 calcium 0, EC100 calcium 100
# How it was run: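 Also added: EC20 calcium, 0.472 mM; dosing: single nominal 7.2 µM compound dose, 0.7% DMSO final; timing: 15 min, 25 °C; detection: fluorescence intensity, excitation 480 nm, emission 540 nm; replicates: each compound tested in triplicate wells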
row,Structure (SMILES),fluorescence artifact activation
1,COC(=O)Cc1ccc(NC(=S)NCCCN2CCOCC2)cc1,-0.02%
2,CCN(CC)S(=O)(=O)c1ccc2c(c1)nc(CCC(=O)Nc1ccc3c(c1)OCO3)n2C,0.09%
3,CCCS(=O)(=O)N1CCC(C(=O)NCCCN2CCC(Cc3ccccc3)CC2)CC1,0.05%
4,Cc1cc(C(=O)COc2cccc3cccnc23)c(C)n1C,21.4% (active)
5,Cc1ccnc(NC(=O)c2ccc(Br)s2)c1,0.08%
6,CCn1cc(/C=C/c2cc[n+](C)cc2)c2ccccc21,0.09%
7,COc1ccccc1CNC(=O)COC(=O)c1cccc(S(=O)(=O)N2CCOCC2)c1,0.16%
8,O=C1NC(=NCc2ccccc2)S/C1=C\c1ccccc1,14.6% (active)
9,CCOC(=O)COn1c(=O)c(-c2cc3ccccc3o2)[n+]([O-])c2ccccc21,-0.09%
10,C=CCOc1ccc(/C=C2\SC(=Nc3cccnc3)NC2=O)cc1,0.04%
11,O=C(O)CCCN1C(=O)/C(=C/c2cn(-c3ccccc3)nc2-c2cccs2)SC1=S,54.1% (active)
12,O=C(Nc1ccc(C(=O)N2CCOCC2)cc1)Nc1cccc(Cl)c1,8.09%
13,CN1CCC(N(CCc2ccccc2)C(=O)CCC(=O)O)CC1,46% (active)
14,CCN(CC)c1ccc(/C=C2\SC(N)=NC2=O)cc1,18.7% (active)
15,Cc1cc(/C=N/NC(N)=S)c(O)c(/C=N/NC(N)=S)c1,181% (active)
16,CCOC(=O)c1cc2c(s1)-c1ccccc1CC2,0.55%
17,OCCc1c[nH]c2ccccc12,0.07%
18,Cc1ccccc1Nc1nnc(SCC(=O)c2cc3ccccc3o2)s1,-0.07%
19,C=CCn1c(O)c(CN2CCN(Cc3ccccc3)CC2)c(C)c(C#N)c1=O,0.03%
20,Cc1cc(N2CCCC2)ccc1/C=C1\NC(=S)N(C)C1=O,5.61%
21,O=C(NCC1CCCO1)c1cccc2c1C(=O)c1ccc(N3CCC(Cc4ccccc4)CC3)cc1S2(=O)=O (centres undefined),0.63%
22,O=C(C1=C(O)C(=O)N(CCN2CCOCC2)C1c1ccc([N+](=O)[O-])cc1)c1cccs1 (centres undefined),10.2%
23,O=C(N/N=C/c1c(O)n(-c2ccc(Cl)cn2)c(=O)c2ccccc12)c1ccncc1,0.02%

row,Structure (SMILES),fluorescence artifact activation
1,CCN1C(=O)/C(=C/c2ccc(N3CCCC3)cc2)NC1=S,0.26%
2,CC(=O)Nc1cccc(NC(=O)CSc2nnc(Cc3cccn3C)n2CCc2ccccc2)c1,2.41%
3,O=C(CNC(=O)c1cccc(Cl)c1)N/N=C/c1cccnc1,0.03%
4,CCn1c(CNc2ccc(C(=O)O)cc2)nc2ccccc21,-0.08%
5,CCN(C(=O)c1cc2ccccc2oc1=O)c1ccccc1,1.56%
6,CC(C)C12CN(C(=O)c3ccccc3[N+](=O)[O-])CC(C(C)C)(CN(C(=O)c3ccccc3[N+](=O)[O-])C1)C2=O,0.02%
7,CC(=O)n1c(C=Nc2ccc(Cl)cc2)c(O)c2ccccc21,0.42%
8,O=c1nc2c(O)cccn2c2c1c(=O)[nH]c1ccccc12,0.02%
9,CCn1c(=O)c(C(=O)CN2CCCc3ccccc32)c(N)n(Cc2ccccc2)c1=O,15.2% (active)
10,NC(=O)CC[C@@H]1NC(=O)[C@H](Cc2ccc(O)cc2)NC(=O)c2cc([N+](=O)[O-])cc(F)c2OCC[C@@H](C(N)=O)NC1=O,0.02%
11,CC(Sc1nc2ncc(Cl)cc2[nH]1)C(=O)Nc1ccc(C(N)=O)cc1 (centres undefined),-0.03%
12,CC(C(=O)NNS(=O)(=O)c1cccc(C(F)(F)F)c1)n1nnc(N2CCOCC2)n1 (centres undefined),0.4%
13,CCCCN(C(=O)c1ccc([N+](=O)[O-])o1)c1c(N)n(CCCC)c(=O)[nH]c1=O,-0.06%
14,Cc1ccc(CSc2nnc(SCC(=O)N/N=C/c3ccccc3OCC(=O)O)s2)cc1,4.19%
15,Cc1ccc(-c2ccc(OC(=O)c3ccc(=O)[nH]c3)c(C)c2)cc1,4.65%
16,Cc1ccc(NC(=O)COC(=O)c2csc3c2CCC(C)C3)cc1S(=O)(=O)N1CCCCC1 (centres undefined),1.08%
17,N#C/C(=C\c1ccccn1)c1nc2ccccc2s1,0.06%
18,COCCN1C(=O)/C(=C/c2ccc(N3CCCC3)cc2)SC1=S,0.34%
19,CC(=O)Nc1sc(/C(C#N)=C\c2cccc(Cl)c2)nc1-c1ccc(C)cc1,16.5% (active)
20,O=S(=O)([N-]c1nc2ccccc2nc1-[n+]1ccc(-c2ccncc2)cc1)c1ccccc1,0.08%
21,O=C(N/N=C/c1cc(Cl)cc(Cl)c1O)c1ccncc1,2.37%
22,COc1ccc(CC(=O)NNC(=O)c2ccncc2)cc1,0.18%
23,COc1cc(/C=C/C(=O)c2ccc3c(c2)OCO3)cc(Cl)c1O,1.66%

row,Structure (SMILES),fluorescence artifact activation
1,CC(=O)c1cccc(-n2c(CCC(=O)O)ccc2-c2ccccc2)c1,0.06%
2,Cc1ccc[n+](-c2nc3ccccc3nc2[N-]S(=O)(=O)c2ccccc2)c1,17.5% (active)
3,Cc1cccc(NC(=O)CSc2nnc(CSc3nc(C)cc(C)n3)n2Cc2ccco2)c1,1.92%
4,Cc1ccc(N=C2NC(=O)/C(=C/c3cccnc3)S2)cc1C,0.55%
5,N=c1oc2ccccc2cc1-c1nc(-c2ccccc2)cs1,0.03%
6,Cc1cc(C(=O)NNC(=S)NCc2ccccc2)cs1,-0.07%
7,Cn1nc(C(F)(F)F)c(-c2ccc(Br)cc2)c1NC(=O)c1ccco1,0.14%
8,Cc1ccc(-c2nc3ncccn3c2Nc2ccc3c(c2)OCCO3)o1,73.3% (active)
9,CC(C)(C)c1cc[n+](-c2[nH]c(=O)sc2/C=N/NC([S-])=Nc2ccccc2)cc1,1.92%
10,Brc1ccc(-c2noc(-c3ccccn3)n2)o1,0.61%
11,COc1ccc(C(=O)NCC(=O)N2CCN(C(=O)c3ccco3)CC2)cc1OC,23.6% (active)
12,Cc1ccc(C)c(NC(=O)COC(=O)Cc2ccsc2)c1,0.03%
13,OC(CNCC1CCCO1)Cn1c2ccc(Br)cc2c2cc(Br)ccc21 (centres undefined),12.3% (active)
14,O=C1NC2=C(C(=O)CCC2)C(c2ccccc2Cl)N1 (centres undefined),0.2%
15,C=CCn1c(SCC(=O)Nc2nccs2)nnc1-c1ccco1,0.29%
16,CN1CC=C2C(C#N)=C(N)C(C#N)(C#N)C(Cc3ccccc3)C2C1 (centres undefined),0.22%
17,Cc1ccc([N+](=O)[O-])c(OCCCN2C(=O)NC(C)(C)C2=O)c1,0.02%
18,COc1ccc(N(C)S(=O)(=O)c2ccc(Cl)c(C(=O)NCCc3ccc(Cl)cc3)c2)cc1,35.3% (active)
19,CC1=CC(=C(C#N)C#N)C=C(C)N1Cc1ccc(Cl)cc1,10.8%
20,Cc1nn(-c2ccccc2)c(Cl)c1C(=O)NC1CCCCC1,4.56%
21,Cc1ccc(N2C(=O)[C@@H]3[C@H](C2=O)C2CCCN2[C@@H]3C(=O)c2ccccc2)cc1 (some centres undefined),65.3% (active)
22,Cc1ccccc1-n1c(SCc2c(C)noc2C)nnc1-c1cccnc1,0.05%
23,O=C(Oc1ccc2ccc(=O)oc2c1)c1cccs1,0.02%

row,Structure (SMILES),fluorescence artifact activation
1,CC1C/C(=C/c2cccn2C)C(=O)/C(=C/c2cccn2C)C1 (centres undefined),0.08%
2,CCOc1ccc(S(=O)(=O)n2ccnc2)c2ccccc12,2.67%
3,Fc1ccc(CNCc2ccc(Br)cc2)cc1,0.02%
4,N#C/C(=C\c1ccc(N2CCOCC2)o1)C(=O)NCCc1ccccc1,20.6% (active)
5,O=C(O)c1cccc2c1C(=O)c1ccc(N3CCCC3)cc1S2(=O)=O,-0.07%
6,Cc1[nH]nc2c1C(c1cc(Br)cs1)C(C#N)=C(N)O2 (centres undefined),0.04%
7,CCSC1=NSC2=NC(=O)/C(=C\c3coc4ccccc4c3=O)C(=N)N12,24.5% (active)
8,COc1cc(N2CCCC2)c(OC)cc1/C=C(/C#N)c1ccc(Br)cc1,0.93%
9,O=C1N(c2ccc(Cl)cc2)C(c2ccccc2)N2CCCN12 (centres undefined),-0.06%
10,COc1ccc2nc3ccccc3[n+]([O-])c2c1,2.24%
11,Cc1ccc(-c2noc(-c3c(C)noc3C)n2)cc1,2%
12,CC1=C/C(=C\C=C(C#N)C#N)N(C)c2ccccc21,0.3%
13,CN1C(=O)/C(=C/C=C2\SCCN2C)OC1=S,1.7%
14,COC(=O)N1c2ccccc2CCc2ccccc21,1.49%
15,O=C(/C=C/c1cn(CC(O)CN2CCCCC2)c2ccccc12)c1cccs1 (centres undefined),14.5% (active)
16,CCOc1cc(N2CCOCC2)c(OCC)cc1NC(=O)CCS(=O)(=O)c1ccc(Cl)cc1,9.02%
17,O=C1S/C(=C\c2ccc(N3CCOCC3)o2)C(=O)N1Cc1ccc(F)cc1,-0.07%
18,O=C(c1cc(Cl)ccc1O)N1CCN(S(=O)(=O)c2cccs2)CC1,114% (active)
19,CC(=O)OCC[N+](C)(C)C,13.6% (active)
20,COC(=O)CNC(=O)COC(=O)c1cc(F)c(F)cc1Cl,0.55%
